# Bioassay records: PubChem, several laboratories
# PP5 inh – PP5 phosphatase inhibitors, primary screen, biochemical, fluorescence; purified PP5c, OMFP substrate fluorescence; inhibition, % at 6.7 µM; 320,000 tested, 0.18% active; Serine/threonine-protein phosphatase 5 (Homo sapiens), P53041;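 active = inhibition above the campaign's mean inhibition across all tested compounds plus 3 SD, cut at about 9.5% in these data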
# Target sequence (P53041 whole entry, looked up): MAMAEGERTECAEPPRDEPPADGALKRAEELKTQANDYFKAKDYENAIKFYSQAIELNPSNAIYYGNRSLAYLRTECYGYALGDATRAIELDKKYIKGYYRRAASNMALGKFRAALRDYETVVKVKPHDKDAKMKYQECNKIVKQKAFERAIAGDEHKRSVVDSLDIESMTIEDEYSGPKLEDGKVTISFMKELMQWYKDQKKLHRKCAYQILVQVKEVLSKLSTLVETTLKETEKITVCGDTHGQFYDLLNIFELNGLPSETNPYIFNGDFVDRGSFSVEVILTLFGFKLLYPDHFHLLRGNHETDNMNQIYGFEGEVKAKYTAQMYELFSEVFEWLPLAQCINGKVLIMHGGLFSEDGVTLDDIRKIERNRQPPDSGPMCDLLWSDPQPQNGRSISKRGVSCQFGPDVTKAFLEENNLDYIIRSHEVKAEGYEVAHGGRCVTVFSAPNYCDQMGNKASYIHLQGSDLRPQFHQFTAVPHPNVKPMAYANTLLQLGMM
# PP1 counter – PP1-alpha phosphatase inhibitors, primary screen, counter-screen for PP5 inhibitor project, biochemical, fluorescence, OMFP substrate, single point; Serine/threonine-protein phosphatase PP1-alpha catalytic subunit (Homo sapiens), P62136; purified PP1alpha; inhibition, % at 6.7 µM; 320,000 tested, 0.9% active; AID 2235, 2010;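 active = inhibition above the mean inhibition of all tested compounds plus 3 SD, computed separately for each screening campaign, cut at about 15% in these data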
# HIF activator – HIF pathway transcriptional activators, primary screen, cell-based, U2OS HRE-luciferase, luminescence | activation, % at 7.5 µM (by protocol) | 300,000 tested, 0.32% active | U2OS HRE-luciferase reporter; normalized: DMSO 0%, desferrioxamine 100%;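 active = mean activation of at least 10% of the iron chelator positive control signal, with at least half of replicates also reaching 10%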
# HCV NS3 hel inh – inhibitors of HCV NS3 helicase, primary screen, biochemical, Cy5 molecular beacon fluorescence; AID 1800, 2009; inhibition, % at 10.9 µM; Hepatitis C virus NS3 helicase; 290,000 tested, 0.56% active; NS3 helicase DNA unwinding;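 active = inhibition above the mean of all tested compounds plus 3 SD, set per campaign, cut at about 35% in these data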
#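 assay system = NS3 helicase fragment of HCV | buffer or medium = MOPS pH 6.5, MgCl2, DTT, Tween20, BSA | timing = 60 min unwinding reaction at 25 °C after ATP addition | signal = Cy5 beacon fluorescence read at start and 1 h | read-out basis = % inhibition of unwinding | control set = low DMSO, high thioflavine S at 110 µM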
# DNA FID counter – compounds displacing fluorescent DNA intercalator, primary screen, artefact control for HCV NS3 helicase inhibitor project, biochemical, FID fluorescence | DNA fluorescent intercalator displacement | AID 1845, 2009 | inhibition, % at 7.9 µM | 290,000 tested, 0.17% active; in the data active = inhibition above about 37%;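 note: higher means more ethidium bromide displaced from hairpin DNA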
# PP1 inh confirm – PP1 phosphatase inhibitors, confirmation, biochemical, fluorescence, OMFP substrate, triplicate; 1,900 tested, 52% active; AID 2358, 2010; purified PP1alpha; shares compounds with PP1 counter; inhibition, % at 6.7 µM;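 active = mean PP1 inhibition above a set limit taken from the earlier primary screen, cut at about 15% in these data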
# PP5 inh counter – PP5 phosphatase inhibition by PP1 hits, confirmation, counter-screen for PP1 inhibitor project, biochemical, fluorescence, triplicate. shares compounds with PP1 counter. purified PP5c, OMFP fluorescence. inhibition, % at 6.7 µM. 1,900 tested, 4% active;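 active = mean PP5 inhibition over triplicate wells above about 9.5% taken from the earlier PP1 screen, limit read from the data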
# Hits are given with their value; i = inactive; nt = no result shown. In the library only some 1.9% were active in any assay of this set; here they are far more common.
SMILES,PP5 inh,PP1 counter,HIF activator,HCV NS3 hel inh,DNA FID counter,PP1 inh confirm,PP5 inh counter
CCOC(=O)Cn1c(=NC(=O)c2cc(-c3cccs3)nc3ccccc23)sc2cc(S(N)(=O)=O)ccc21,i,i,i,i,i,nt,nt
Clc1c(CSc2nc3ccccc3o2)nc2ccccn12,i,i,i,i,i,nt,nt
Cc1nc(SC2CC(=O)N(c3ccccc3)C2=O)n[nH]1 (stereo not given),i,21,i,i,i,i,i
O=C(O)C1C2C=CC(C2)C1C(=O)NCc1ccc(Cl)c(Cl)c1 (stereo not given),i,i,i,i,i,nt,nt
Cc1ccc(C2=NN(CCC(=O)NC3CCCC3)C(=O)CC2)cc1,i,i,i,i,i,nt,nt
COC(=O)c1ccccc1NC(=O)c1ccc(COc2cccc3ccccc23)o1,i,25,i,i,i,19,i
Oc1c(C(Nc2cccc(C(F)(F)F)c2)c2cccnc2)ccc2cccnc12 (stereo not given),i,i,i,i,i,nt,nt
CCn1cc(C(=O)O)c(=O)c2cc(F)c(N3CCN(S(=O)(=O)c4ccc(Br)cc4)CC3)cc21,i,19,i,i,i,41,i
COCCN(C(=O)COC(=O)Cc1ccc(Cl)cc1Cl)c1c(N)n(Cc2ccccc2)c(=O)[nH]c1=O,i,81.5,i,nt,nt,i,i
NC(=NCCCCCCN=C(N)/N=C(\N)Nc1ccc(Cl)cc1)/N=C(\N)Nc1ccc(Cl)cc1,i,20,i,i,59,i,i
Cc1c(N=C2N=C(NC(=O)c3cccs3)c3ccccc32)c(=O)n(-c2ccccc2)n1C,i,i,i,i,i,nt,nt
CCCCc1ccc(-c2nc(NC(=O)C3C4CCC(O4)C3C(=O)O)sc2C)cc1 (stereo not given),75.2,74.9,i,i,i,34.8,40.3
N#CC1=C2N=C(N)c3ccccc3N2C2=C(C(=O)CCC2)C1c1ccccc1F (stereo not given),i,i,i,i,i,nt,nt
CCCCCOC(=O)Cn1c(=O)oc2ccccc21,i,i,i,i,i,nt,nt
S=c1[nH]nc(COc2ccccc2)n1/N=C/c1cccc(Br)c1,i,33,i,i,i,i,i
C#CCOCCOCCOCCNc1nc(N2CCN(C(=O)CCCCCCCCCCNC(=O)Cn3cc(CCCCCN)nn3)CC2)nc(N2CCN(C(=O)CCCCCCCCCCNC(=O)[C@@H](CCSC)n3cc(CCO)nn3)CC2)n1,i,35.5,nt,nt,nt,41.2,i
CCCc1nnc(SCC(=O)Nc2cccc(C(F)(F)F)c2)o1,i,i,i,i,i,nt,nt
Nc1cc(=O)[nH]c(SCC(=O)Nc2ccc([N+](=O)[O-])cc2)n1,i,i,i,i,i,nt,nt
O=C(NCCC1CCCCN1S(=O)(=O)c1ccc(Cl)cc1)C(=O)NCc1ccncc1 (stereo not given),i,31,i,nt,nt,i,i
O=C(Nc1nc(-c2ccccn2)cs1)C1CC(=O)N(c2ccc3c(c2)OCCO3)C1 (stereo not given),i,45,i,i,i,55,i
CCCCCCCCCCOC(=O)Cn1c(COc2cccc(C)c2)[n+](C)c2ccccc21,i,41.8,i,i,i,16.1,i
Cc1nn(Cc2ccc(Cl)cc2Cl)c(C)c1NC(=O)C1C2CCC(O2)C1C(=O)O (stereo not given),46,32,i,i,i,i,23
CCn1cc(CCC(=O)NCCN2CCOCC2)c2ccccc21,i,i,i,i,i,nt,nt
COc1ccc(S(=O)(=O)Nc2cccc(-c3ccc(N4CCCCCC4)nn3)c2)cc1OC,i,i,i,i,i,nt,nt
CCCCCCSc1cc(-c2nc3cnccn3c2NCc2ccccc2)ccc1OC,i,17.8,i,nt,nt,i,i
SMILES,PP5 inh,PP1 counter,HIF activator,HCV NS3 hel inh,DNA FID counter,PP1 inh confirm,PP5 inh counter
CCCCCCCCCCOC(=O)Cn1c(COc2ccccc2C)[n+](C)c2ccccc21,i,44.5,i,i,i,15.9,i
Cc1ccc(NC(=O)CN2C(=O)N/C(=C/c3ccccc3OCc3cccc(C(=O)O)c3)C2=O)cc1,i,51.7,i,i,i,33.3,i
O=C(COC(=O)c1ccncc1)c1ccc(Cl)c(Cl)c1,i,i,i,i,i,nt,nt
Cc1ccc(NC(=O)C2CC2C)cc1S(=O)(=O)N1CCOCC1 (stereo not given),i,i,i,nt,nt,nt,nt
[S-]c1nnc(-c2ccc(Br)cc2)n1-c1ccccc1.[Zn+2],i,20,i,i,i,24,i
Clc1ccc(C2=Nn3c(nnc3-c3n[nH]c4c3CCC4)SC2)cc1Cl,i,23,i,i,i,28,i
COc1ccc(/C=C2/SC(=O)N(CCC(=O)Nc3ccccc3C(=O)O)C2=S)cc1,i,i,i,i,i,nt,nt
O=C(NCc1cccc(Cl)c1)c1ccc2c(c1)OCCO2,i,i,i,i,i,nt,nt
CCN1/C(=C/C(C)=C/c2sc3ccccc3[n+]2CC)Sc2ccccc21,10,23,i,i,i,i,i
CC(C)c1ccc2c(c1)C(N1CCNCC1)Cc1ccc(F)cc1S2 (stereo not given),i,19,i,nt,nt,i,i
COCc1nnc(NC(=O)C2CC(=O)N(C3CCCC3)C2)s1 (stereo not given),i,i,i,i,i,nt,nt
Cc1ccc(NC2c3ncccc3C(=O)N2Cc2cccs2)cc1 (stereo not given),i,23,i,i,i,20,i
COc1ccc2c(c1OC)C(=O)N(c1ccc(OCc3ccccc3)cc1)C2=O,i,i,i,i,i,nt,nt
O=C(N[C@@H](Cc1ccccc1)C(=O)OCc1ccccc1)c1nc[nH]c1C(=O)N1CCc2ccccc2C1,i,i,i,nt,nt,nt,nt
O=C(c1ccc2[nH]c(=O)c(=O)[nH]c2c1)N1CCN(Cc2ccccc2)CC1,i,i,i,i,i,nt,nt
O=C(Nc1c2c(nn1-c1ccccc1)CS(=O)C2)c1ccc2c(c1)OCO2 (stereo not given),i,i,i,i,i,nt,nt
CCOc1ccc(NC(=NCc2ccc3c(c2)OCO3)SC2CC(=O)N(c3ccc(C(=O)O)cc3)C2=O)cc1 (stereo not given),i,19.3,i,i,i,i,i
Cc1cc(C)n(Cc2ccc(C(=O)N/N=C/c3ccc(-c4ccc([N+](=O)[O-])cc4)o3)o2)n1,i,33,i,i,i,28,i
C#CCOCCOCCOCCNc1nc(N2CCN(C(=O)CCCCCCCCCCNC(=O)[C@@H](CCSC)n3cc(CCO)nn3)CC2)nc(N2CCN(C(=O)CCCCCCCCCCNC(=O)[C@H](CCSC)n3cc(CCO)nn3)CC2)n1,i,22.6,nt,nt,nt,i,i
Clc1ccc(C2=Nn3c(nnc3-c3cc(-c4ccccc4)n[nH]3)SC2)cc1,i,23,i,i,i,16,i
Cn1cccc1-c1cc(C(=O)N/N=C/c2cc(Br)ccc2O)[nH]n1,i,21.1,10.4,i,i,22.5,i
N/C(=N/O)c1ccccc1N1CCC(Cc2ccccc2)CC1,i,i,i,i,i,nt,nt
COC(=O)c1ccccc1NC(=O)c1ccc(COc2ccccc2)o1,i,i,nt,i,i,nt,nt
CCN(Cc1ccc(N(C)C)cc1)C(C)C(=O)Nc1ccc(S(=O)(=O)N2CCCC2)cc1 (stereo not given),i,i,nt,nt,nt,nt,nt
